Measured values: article PMC11868578 (Nature Communications, 2025)
≈ marks a conversion by molar mass, not a printed value.

Columns and labels:
[1] = system: N-YFP IBs (N protein condensates); assay: N-YFP inclusion bodies; type: cell-based, Nicotiana benthamiana
TSWV = assay: Anti-TSWV assay, half-leaf method on Nicotiana glutinosa; type: in vivo, tomato spotted wilt virus; conditions: for Curative effect (%) / Inactive effect (%) (inactivation activity) / Protective effect (%): 500 µg/mL, half-leaf method, N. glutinosa, mean ± SD, n = 3; for EC50: Orthotospovirus tomatomaculae, in Nicotiana glutinosa
Method in brief: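 Half-leaf test on healthy N. glutinosa, leaves pre-dusted with carborundum and virus extract brushed on. Curative: leaves rinsed 30 min after inoculation, then agent put on the right half. Protective: agent put on 12 h before inoculation. Inactivation: agent mixed 1:1 with virus extract on ice for 30 min, then put on the right half; left half got buffer-diluted virus. Plants grown at 25 °C day/23 °C night. Lesions counted after about 2 days. EC50 from 31.25–500 µg/mL.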

PVY = assay: Inactivation activity against PVY; type: in vivo; conditions: read-out: Inhibition rate (inactivation activity) against PVY
PMMoV = assay: Inactivation activity against PMMoV; type: in vivo; conditions: read-out: Inhibition rate (inactivation activity) against PMMoV
N WT (NWT) = molecular target: T1, N WT (NWT) (Tomato spotted wilt virus (TSWV), UniProt P26000 1-258); assay: BLI
T1 sequence: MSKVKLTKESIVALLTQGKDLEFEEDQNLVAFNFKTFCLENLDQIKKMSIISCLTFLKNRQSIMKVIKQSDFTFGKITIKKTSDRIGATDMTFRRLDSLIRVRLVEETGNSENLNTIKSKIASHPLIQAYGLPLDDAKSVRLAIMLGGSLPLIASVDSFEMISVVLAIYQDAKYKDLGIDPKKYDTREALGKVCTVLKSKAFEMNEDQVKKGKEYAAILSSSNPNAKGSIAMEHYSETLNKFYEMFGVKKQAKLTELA

For `OCCCCCCO` [1,6-hexanediol], the “Effect on N-YFP particle number, leaves treated at 36 h” value ([1]; 36 hpi) was “significant reduction in particle number” and the “Effect on large N-YFP granules, leaves treated at 72 h” value ([1]; 72 hpi) was “difficult to observe a significant decrease in the number of large particles”.

With `CNCC(=O)N[C@@H](CO)C(=O)N[C@H]1[C@H](O)[C@@H](O)[C@H](n2ccc(N)nc2=O)O[C@@H]1C(N)=O` [Ningnanmycin] the “Curative effect (%)” value (TSWV) was 57.9 ± 1.5%, the “Inactive effect (%) (inactivation activity)” value (“Inactive effect (%)” for short) (TSWV) was 69.3 ± 2.4% and the “Protective effect (%)” value (TSWV) was 61.7 ± 5.2%. The “Inactive effect (%)” value (TSWV; listed as ningnanmycin) was 69.3%, the EC50 (TSWV) was 149 ± 8.7 µg/mL (≈ 337 µM) and the inhibition at 500 µg/mL (PVY) was 77.6%. It also gave an inhibition at 500 µg/mL (PMMoV) of 72%.

For `NC(=O)c1ncn([C@@H]2O[C@H](CO)[C@@H](O)[C@H]2O)n1` [Ribavirin], the “Curative effect (%)” value (TSWV) was 39.2 ± 3.2%, the “Inactive effect (%)” value (TSWV) was 43.7 ± 7.5% and the “Protective effect (%)” value (TSWV) was 40.4 ± 6.8%. The “Inactive effect (%)” value (TSWV; listed as ribavirin) was 43.7%, the EC50 (TSWV) was 802 ± 12.6 µg/mL (≈ 3280 µM) and the inhibition at 500 µg/mL (PVY) was 55.3%. It also gave an inhibition at 500 µg/mL (PMMoV) of 56.5%.

In the case of GAGAGCAAUUGUGUCAGAA (ssRNA) [biotinylated RNA (BLI)], the Kd (N WT (NWT)) is reported as 7.3 nM.
